Test results as given in publication PMC10147382 (ACS chemical neuroscience, 2022).
Several values for one entry are separate records, joined by “and”; a condition that tells them apart may be missing. Identical values can stand only once. Like-named read-outs stand apart in the source and are kept apart here.

Experiments:
5-HT2A receptor [1] = molecular target: T1, 5-HT2A receptor (Homo sapiens, UniProt P28223); test: G protein; type: cell-based
Target sequence in this assay (P28223 whole entry): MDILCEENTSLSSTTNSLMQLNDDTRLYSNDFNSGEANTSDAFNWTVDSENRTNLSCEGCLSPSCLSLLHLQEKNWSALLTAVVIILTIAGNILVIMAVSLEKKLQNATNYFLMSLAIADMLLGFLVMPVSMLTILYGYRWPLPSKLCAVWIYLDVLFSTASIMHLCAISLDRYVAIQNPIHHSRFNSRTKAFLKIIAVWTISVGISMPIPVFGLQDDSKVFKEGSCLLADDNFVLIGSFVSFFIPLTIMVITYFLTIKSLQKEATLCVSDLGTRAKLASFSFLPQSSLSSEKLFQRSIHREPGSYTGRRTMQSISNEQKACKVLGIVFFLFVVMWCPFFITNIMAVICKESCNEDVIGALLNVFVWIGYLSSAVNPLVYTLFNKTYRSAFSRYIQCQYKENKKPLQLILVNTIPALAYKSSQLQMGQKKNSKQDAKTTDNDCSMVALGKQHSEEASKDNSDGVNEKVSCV

rabbits = conditions: cited from earlier work
cats = conditions: cited from earlier work
5-HT2C receptor [2] = molecular target: T2, 5-HT2C receptor (Homo sapiens, UniProt P28335); test: Calcium flux assay; type: cell-based; conditions: relative to 5-HT
T2 sequence (P28335 33-458): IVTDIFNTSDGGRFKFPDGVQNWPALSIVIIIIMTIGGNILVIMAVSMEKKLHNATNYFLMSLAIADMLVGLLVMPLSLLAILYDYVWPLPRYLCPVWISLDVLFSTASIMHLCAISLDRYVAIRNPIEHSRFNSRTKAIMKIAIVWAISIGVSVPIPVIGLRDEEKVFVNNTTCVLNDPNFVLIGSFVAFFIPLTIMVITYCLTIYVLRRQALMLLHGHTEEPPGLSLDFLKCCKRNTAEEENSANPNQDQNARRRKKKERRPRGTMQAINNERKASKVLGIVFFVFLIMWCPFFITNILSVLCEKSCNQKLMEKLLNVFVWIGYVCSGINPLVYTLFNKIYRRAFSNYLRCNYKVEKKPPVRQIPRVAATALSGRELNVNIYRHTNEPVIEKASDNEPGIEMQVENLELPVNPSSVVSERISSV
Summary of the method: (§1)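 Flp-In 293 T-Rex cells stably carry tetracycline-inducible human 5-HT2A or 5-HT2C. Expression is induced with tetracycline (2 ug/mL) the day before, with about 7,500 cells/well in 1% dialyzed FBS. Cells are loaded with Fluo-4 Direct for 1 h at 37°C in HBSS/20 mM HEPES pH 7.4 with 2.5 mM probenecid, then held 15 min at RT. Fluorescence is read 10 s baseline, then 5-10 min after drug. Peak fold-over-basal or AUC is normalized to % 5-HT, with EC50/Emax from nonlinear regression.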

[3] = test system: auxilin knockout (KO) mice; test: Auxilin KO Parkinson's model, hind limb clasping; type: in vivo, mouse; conditions: 10 mg/kg i.p., 15 to 30 minutes after treatment
Summary of the method: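 Auxilin KO and WT mice aged 9-12 months, sex balanced, n=5-7/group, treated i.p. with vehicle (0.85% saline) or test compound at 10 mg/kg in saline with 2 molar equivalents of acetic acid, at 10 ml/kg. Testing is done one week pre-treatment and 15-30 min post-dose. Mice are held by the tail base and lowered for 30 s. Clasping is scored 0 (none), 1 (one limb) or 2 (both limbs), and total clasping duration is recorded. Kruskal-Wallis with Dunn's post hoc test.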

humans = conditions: cited from earlier work
5-HT2A receptor [4] = molecular target: T1, 5-HT2A receptor; test: Calcium flux assay; type: cell-based
Summary of the method: as §1
Target sequence in this assay (P28223 whole entry): as the sequence (P28223 whole entry) above

5-HT2A receptor [5] = molecular target: T1, 5-HT2A receptor; test: Radioligand displacement assay; type: binding; conditions: standard radioligand 125I-DOI
Target sequence in this assay (P28223 whole entry): as the sequence (P28223 whole entry) above

patients = conditions: cited from earlier work
5-HT1F receptor = 5-HT1F receptor (Homo sapiens, UniProt P30939); test: 5-HTome G protein activation BRET screen; type: cell-based
5-HT1F receptor, sequence (P30939 whole entry): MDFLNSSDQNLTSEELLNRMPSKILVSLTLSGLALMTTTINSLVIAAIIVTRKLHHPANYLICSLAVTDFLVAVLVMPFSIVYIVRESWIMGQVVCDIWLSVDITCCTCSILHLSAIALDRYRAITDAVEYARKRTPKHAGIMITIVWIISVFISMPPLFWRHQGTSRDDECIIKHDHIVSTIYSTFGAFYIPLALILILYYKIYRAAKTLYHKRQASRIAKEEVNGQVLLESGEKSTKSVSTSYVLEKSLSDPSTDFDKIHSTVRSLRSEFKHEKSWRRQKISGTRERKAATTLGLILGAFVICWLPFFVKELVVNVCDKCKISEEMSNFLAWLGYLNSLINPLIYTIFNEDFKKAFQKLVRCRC
Summary of the method: (§2)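 Human 5-HT receptors (12 in the panel) are tested by G protein-dissociation BRET2. Cells are reverse-transfected about 48 h before assay with receptor:Gα-Rluc8:Beta:GFP2-γ (TRUPATH) at 1:1:1:1 and plated in 1% dFBS. Drug is added in HBSS/20 mM HEPES pH 7.4 with 0.3% BSA and 0.03% ascorbic acid, then incubated 60 min at 37°C. Coelenterazine 400a is 5 uM final. The 510/400 ratio is normalized to % positive control, with EC50/Emax from log(agonist) vs response. Three independent experiments in triplicate.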

5-HT1e receptor = 5-HT1e receptor (Homo sapiens, UniProt P28566); test: 5-HTome G protein activation BRET screen; type: cell-based; conditions: 5-HTome screen
Summary of the method: as §2

mice [6] = test: Head twitch response; type: in vivo, mouse
5-HT1B receptor = 5-HT1B receptor (Homo sapiens, UniProt P28222); test: 5-HTome G protein activation BRET screen; type: cell-based; conditions: 5-HTome screen
5-HT1B receptor, sequence (P28222 whole entry): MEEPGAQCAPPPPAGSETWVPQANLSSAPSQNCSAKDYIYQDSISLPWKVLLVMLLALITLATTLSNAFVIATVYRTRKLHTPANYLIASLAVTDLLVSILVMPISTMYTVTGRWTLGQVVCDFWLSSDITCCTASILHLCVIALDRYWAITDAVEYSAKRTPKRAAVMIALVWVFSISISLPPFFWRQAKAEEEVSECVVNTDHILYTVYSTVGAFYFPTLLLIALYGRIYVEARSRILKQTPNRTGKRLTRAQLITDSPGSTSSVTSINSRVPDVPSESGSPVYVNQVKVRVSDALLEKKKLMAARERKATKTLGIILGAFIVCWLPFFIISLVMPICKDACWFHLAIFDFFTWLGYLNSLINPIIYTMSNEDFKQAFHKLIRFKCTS
Summary of the method: as §2

5-HT2B receptor [7] = molecular target: T3, 5-HT2B receptor (Homo sapiens, UniProt P41595); test: G protein; type: cell-based
T3 sequence (P41595 whole entry): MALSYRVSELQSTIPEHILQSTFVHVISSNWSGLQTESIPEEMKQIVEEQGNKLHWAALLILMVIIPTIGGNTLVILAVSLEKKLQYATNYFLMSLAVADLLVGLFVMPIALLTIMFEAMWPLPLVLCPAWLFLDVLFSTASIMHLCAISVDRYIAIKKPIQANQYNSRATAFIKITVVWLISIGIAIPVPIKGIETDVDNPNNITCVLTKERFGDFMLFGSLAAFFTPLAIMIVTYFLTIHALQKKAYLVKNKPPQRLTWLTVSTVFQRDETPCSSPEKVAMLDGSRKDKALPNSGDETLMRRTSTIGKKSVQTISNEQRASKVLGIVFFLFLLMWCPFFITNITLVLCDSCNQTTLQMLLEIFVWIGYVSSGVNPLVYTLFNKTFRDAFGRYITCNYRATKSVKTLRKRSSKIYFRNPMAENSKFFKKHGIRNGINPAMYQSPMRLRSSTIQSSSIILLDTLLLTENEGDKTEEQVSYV

[8] = test system: auxilin knockout (KO) mice; test: Auxilin KO Parkinson's model, balance beam; type: in vivo, mouse; conditions: 10 mg/kg i.p., 15 to 30 minutes after treatment
Summary of the method: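 Auxilin KO and WT mice aged 9-12 months, sex balanced, n=5-7/group. Vehicle is 0.85% saline i.p. at 10 ml/kg. Test compound is 10 mg/kg i.p. in 0.85% saline with 2 molar equivalents of glacial acetic acid, at 10 ml/kg. Baseline testing is done one week before treatment and repeated 15-30 min post-dose. Balance beam: mice walk a raised narrow beam to a safety box, scored as average crossing time and crossings per minute. Mean ± S.E.M.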

rats [9] = conditions: 10 mg/kg, s.c. or i.p. ref 12, 13; cited from earlier work
5-HT1A receptor = 5-HT1A receptor (Homo sapiens, UniProt P08908); test: 5-HTome G protein activation BRET screen; type: cell-based; conditions: 5-HTome screen
Summary of the method: as §2

mice [10] = test: Open field test; type: in vivo, mouse; conditions: for effect on general locomotion: s.c.
5-HT2C receptor [11] = molecular target: T2, 5-HT2C receptor; test: G protein; type: cell-based
5-HT1D receptor = 5-HT1D receptor (Homo sapiens, UniProt P28221); test: 5-HTome G protein activation BRET screen; type: cell-based; conditions: 5-HTome screen
5-HT1D receptor, sequence (P28221 whole entry): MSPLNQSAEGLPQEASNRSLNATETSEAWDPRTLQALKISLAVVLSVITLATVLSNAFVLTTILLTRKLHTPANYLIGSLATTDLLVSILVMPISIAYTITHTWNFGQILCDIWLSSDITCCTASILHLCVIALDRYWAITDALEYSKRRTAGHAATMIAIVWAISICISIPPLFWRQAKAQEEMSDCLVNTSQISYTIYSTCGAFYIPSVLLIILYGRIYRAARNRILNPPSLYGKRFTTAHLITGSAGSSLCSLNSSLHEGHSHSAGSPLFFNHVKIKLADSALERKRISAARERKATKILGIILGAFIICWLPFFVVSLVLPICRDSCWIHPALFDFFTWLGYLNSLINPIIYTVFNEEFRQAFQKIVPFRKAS
Summary of the method: as §2

mice [12] = test: Novelty suppressed feeding; type: in vivo, mouse; conditions: 7 days post-drug administration; 10mg/kg
mice [13] = test: Elevated plus maze; type: in vivo, mouse; conditions: 30 minutes and 4 hours post single s.c. injection
Summary of the method: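 Elevated plus maze in mice given a single subcutaneous injection of test compound or a reference psychedelic. Time in open vs closed arms and arm entries are scored at 30 min and 4 h post-injection. n=10/group, mean ± S.E.M. Analysis is two-way ANOVA with Dunnett's post hoc test.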

5-HT2A receptor [14] = molecular target: T1, 5-HT2A receptor; test: β-arrestin2 recruitment BRET assay; type: cell-based
Target sequence in this assay (P32121 whole entry): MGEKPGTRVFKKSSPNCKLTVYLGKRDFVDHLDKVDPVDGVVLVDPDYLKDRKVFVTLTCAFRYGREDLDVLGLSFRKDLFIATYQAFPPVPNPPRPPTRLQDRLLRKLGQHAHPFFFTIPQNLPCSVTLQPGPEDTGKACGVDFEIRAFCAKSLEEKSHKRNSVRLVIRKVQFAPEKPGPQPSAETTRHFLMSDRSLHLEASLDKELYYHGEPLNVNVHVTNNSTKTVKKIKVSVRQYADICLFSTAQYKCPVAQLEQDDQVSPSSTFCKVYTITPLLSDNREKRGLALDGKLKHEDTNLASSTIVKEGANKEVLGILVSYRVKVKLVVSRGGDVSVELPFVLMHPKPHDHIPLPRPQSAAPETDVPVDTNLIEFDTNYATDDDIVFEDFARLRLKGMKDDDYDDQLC
Target sequence in this assay (P28223 whole entry): as the sequence (P28223 whole entry) above

5-HT2A receptor [15] = molecular target: T1, 5-HT2A receptor; test: SafetyScreen44 broad screen; type: binding; conditions: 10 uM Ariadne; positive hit threshold
Summary of the method: (§3)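 Broad binding screen of 44 targets (GPCRs, nuclear receptors, ion channels, monoamine transporters, enzymes) with racemic test compound at 10 uM. Read-out is % displacement of each target's standard radioligand. A positive hit is defined as more than 50% displacement.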
Target sequence in this assay (P28223 whole entry): as above

dopamine 1 receptor = dopamine 1 receptor (Homo sapiens, UniProt P21728); test: Activity at other aminergic receptors
[16] = molecular target: norepinephrine transporter (NET) (Homo sapiens, UniProt P23975); test: SafetyScreen44 broad screen; type: binding; conditions: 10 uM
norepinephrine transporter (NET), sequence (P23975 whole entry): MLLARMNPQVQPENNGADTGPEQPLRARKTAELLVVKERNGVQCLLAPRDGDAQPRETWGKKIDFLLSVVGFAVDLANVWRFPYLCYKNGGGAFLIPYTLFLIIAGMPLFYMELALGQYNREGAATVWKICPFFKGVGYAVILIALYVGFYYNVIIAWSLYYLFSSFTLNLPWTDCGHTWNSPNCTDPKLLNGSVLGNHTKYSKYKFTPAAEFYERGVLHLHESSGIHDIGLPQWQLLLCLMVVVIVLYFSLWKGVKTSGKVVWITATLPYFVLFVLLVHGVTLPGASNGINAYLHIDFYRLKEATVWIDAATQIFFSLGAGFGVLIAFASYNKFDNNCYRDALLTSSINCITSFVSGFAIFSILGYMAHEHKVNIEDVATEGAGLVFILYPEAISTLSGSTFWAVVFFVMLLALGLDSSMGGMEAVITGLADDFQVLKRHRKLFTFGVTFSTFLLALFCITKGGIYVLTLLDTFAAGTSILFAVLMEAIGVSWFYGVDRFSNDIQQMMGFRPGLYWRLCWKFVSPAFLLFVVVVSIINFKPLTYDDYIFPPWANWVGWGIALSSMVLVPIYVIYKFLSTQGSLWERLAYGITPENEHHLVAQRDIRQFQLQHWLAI
Summary of the method: as §3

adrenergic receptors = test: Activity at other aminergic receptors; conditions: no/low activity
[17] = molecular target: serotonin transporter (SERT) (Homo sapiens, UniProt P31645); test: SafetyScreen44 broad screen; type: binding; conditions: 10 uM
Summary of the method: as §3

rat smooth muscle = conditions: compared to serotonin and (R)-DOM ref 11; cited from earlier work
dopamine 2 receptor = dopamine 2 receptor (Homo sapiens, UniProt P14416); test: Activity at other aminergic receptors
dopamine 2 receptor, sequence (P14416 whole entry): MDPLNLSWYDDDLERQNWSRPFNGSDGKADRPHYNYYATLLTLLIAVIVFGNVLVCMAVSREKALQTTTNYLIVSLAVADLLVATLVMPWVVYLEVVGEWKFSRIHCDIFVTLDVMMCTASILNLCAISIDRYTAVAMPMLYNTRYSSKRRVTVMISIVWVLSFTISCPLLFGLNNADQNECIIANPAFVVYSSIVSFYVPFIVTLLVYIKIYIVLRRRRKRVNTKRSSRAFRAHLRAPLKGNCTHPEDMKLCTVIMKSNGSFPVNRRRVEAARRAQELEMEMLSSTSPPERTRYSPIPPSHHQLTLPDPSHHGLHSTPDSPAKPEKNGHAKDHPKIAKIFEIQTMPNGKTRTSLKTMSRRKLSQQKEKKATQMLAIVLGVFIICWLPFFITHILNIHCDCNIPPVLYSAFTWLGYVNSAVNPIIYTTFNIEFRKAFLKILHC

[18] = Brain and plasma pharmacokinetic evaluation; type: in vivo, mouse; conditions: brain and plasma PK
5-HT2B receptor [19] = molecular target: T3, 5-HT2B receptor; test: SafetyScreen44 broad screen; type: binding; conditions: 10 uM Ariadne; positive hit threshold
Summary of the method: as §3

rats [20] = conditions: cited from earlier work
[21] = molecular target: dopamine transporter (DAT) (Homo sapiens, UniProt Q01959); test: SafetyScreen44 broad screen; type: binding; conditions: 10 uM
dopamine transporter (DAT), sequence (Q01959 whole entry): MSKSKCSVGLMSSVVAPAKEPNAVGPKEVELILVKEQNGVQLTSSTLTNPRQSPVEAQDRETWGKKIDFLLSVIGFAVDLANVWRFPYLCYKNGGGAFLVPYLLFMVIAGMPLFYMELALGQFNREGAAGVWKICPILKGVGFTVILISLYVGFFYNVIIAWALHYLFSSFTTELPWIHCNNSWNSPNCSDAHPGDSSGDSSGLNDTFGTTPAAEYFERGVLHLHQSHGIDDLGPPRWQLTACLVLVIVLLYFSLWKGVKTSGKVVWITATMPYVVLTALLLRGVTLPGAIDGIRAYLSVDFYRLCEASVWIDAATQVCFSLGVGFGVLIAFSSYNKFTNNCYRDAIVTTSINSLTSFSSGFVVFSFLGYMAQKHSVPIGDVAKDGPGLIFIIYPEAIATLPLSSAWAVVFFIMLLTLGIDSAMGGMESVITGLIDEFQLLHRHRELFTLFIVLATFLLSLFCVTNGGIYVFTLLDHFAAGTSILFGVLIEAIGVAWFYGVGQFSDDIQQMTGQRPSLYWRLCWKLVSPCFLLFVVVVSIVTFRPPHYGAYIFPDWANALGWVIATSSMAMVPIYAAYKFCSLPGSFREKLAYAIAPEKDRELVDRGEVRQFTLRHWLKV
Summary of the method: as §3

rats [22] = conditions: cited from earlier work; remark: listed apart in the source
[23] = read-out: EC50 (Gq), Gq dissociation BRET

CC[C@@H](N)Cc1cc(OC)c(C)cc1OC [(R)-Ariadne]
EC50 (5-HT2A receptor [1]; 5-HTome screen): < 1 µM
Emax (5-HT2A receptor [1]; 5-HTome screen): > 70%
EC50 (5-HT2A receptor [1]; [23]): 0.149 µM
shift in potency between (R)-DOM and (R)-Ariadne (rabbits): 25 fold
DOM-like effects (cats; 10 mg/kg, s.c., versus (R)-DOM 0.5 mg/kg): nearly no DOM-like effects
Emax (calcium flux) (5-HT2C receptor [2]): 60%
clasping duration, Aux-KO mice [3]: down to zero
clasping score, Aux-KO mice [3]: down to zero
hallucinogenic / psychoactive effect (humans; 25 mg p.o. ref 6): no hallucinogenic effect but a mild threshold psychoactive effect
psychedelic effects (humans; 100-300 mg, geriatric senile subjects ref 38): no psychedelics effects
hallucinogenic effects (humans; up to 270 mg, healthy subjects ref 14): No hallucinations or perceptual alterations were observed
hallucinogenic effects (humans; up to (and beyond) 100 mg per day, route not specified ref 8): no hallucinations
hallucinogenic effects (humans; up to (and beyond) 100 mg per day, route not specified ref 8, listed as BL-3912A): lack of hallucinogenic effects
EC50 (5-HT2A receptor [4]; read-out: EC50 (calcium flux)): 0.03 µM
Emax (calcium flux) (5-HT2A receptor [4]; relative to 5-HT): 96%
Ki (5-HT2A receptor [5]): 0.053 µM
effect in geriatric senile subjects (patients; 50 mg per day ref 8): Improvement in alertness, mobility and sociability
effect in subjects with Parkinson's disease (patients; 100 mg per day ref 8): nearly complete remission of symptoms
effect in patients with schizophrenia and bipolar disorder (patients; 50-100 mg per day ref 8): rapid remission of psychotic symptoms
EC50 (5-HT1F receptor; 5-HTome screen): 0.3 to 0.6 µM
EC50 (5-HT1e receptor): 0.3 to 0.6 µM
HTR after pretreatment with 5-HT2A antagonist MDL100,907 (volinanserin) (mice [6]; MDL100907 0.01 and 0.032 mg/kg ip 15 min prior): completely inhibited
dose of peak (maximum) HTR (mice [6]; s.c.): 10 mg/kg
EC50 (5-HT1B receptor): 4 µM
EC50 (5-HT2B receptor [7]; 5-HTome screen): < 1 µM
Emax (5-HT2B receptor [7]; 5-HTome screen): > 70%
EC50 (5-HT2B receptor [7]; [23]): 0.739 µM
number of balance beam runs, Aux-KO mice post-treatment [8]: significantly higher and comparable to WT mice
avoidance behavior (rats [9]): improved avoidance behavior
EC50 (5-HT1A receptor): 0.3 to 0.6 µM
effect on general locomotion (mice [10]; 10 mg/kg): minor sedative effect
effect on general locomotion (mice [10]; 30 mg/kg): marked sedation
time in the center of the arena (mice [10]; mouse, in vivo): trend for spending less time in the center of the arena
EC50 (5-HT2C receptor [11]; 5-HTome screen): < 1 µM
Emax (5-HT2C receptor [11]; 5-HTome screen): > 70%
EC50 (5-HT2C receptor [11]; [23]): 0.249 µM
EC50 (5-HT1D receptor): 0.3 to 0.6 µM
latency to bite food pellets (mice [12]): dose-dependent trend toward reducing latency to bite
effect on open arm entries and time (mice [13]): acute anxiogenic-like effect

CCC(N)Cc1cc(OC)c(C)cc1OC (stereo not shown) [Ariadne, 2-amino-1-(2,5-dimethoxy-4-methylphenyl)-butane]
Emax (5-HT2A receptor [1]): > 70%
decrease in potency versus the alpha-methyl (DOx) counterpart (5-HT2A receptor [1]; Gq dissociation (Gq versus G11 for Ariadne/DOM)): 4-to-6 fold and 6 fold
Emax (5-HT2A receptor [1]; read-out: Emax (Gq)): 80%
decrease in potency versus the alpha-methyl (DOx) counterpart (5-HT2A receptor [14]): ~ 4.5 fold
efficacy (5-HT2A receptor [14]; normalized to 5-HT): 83%
displacement of standard radioligands (5-HT2A receptor [15]): more than 50%
combined score of DOM-like behavioral features (cats; in comparison to (R)-DOM ref 10): low combined score of DOM-like behavioral features
EC50 (dopamine 1 receptor): > 10 µM
activity at NET [16]: essentially no activity
EC50 (adrenergic receptors): > 10 µM
hallucinogenic / psychoactive effect (humans; 32 mg p.o. ref 6): no hallucinogenic effect but a mild threshold psychoactive effect
subjective effect (online experience report) (humans; 75 mg orally, male ref 36): mild MDMA-like effects, but no obvious hallucinogenic effect
subjective effect (online experience report) (humans; 125 mg orally, female ref 37): unique hybrid between MDMA-like and DOX/psychedelic-like activity
dose leading to discernable psychoactive effects (humans; aggregate of human data): > 50 mg
dose up to which no hallucinogenic effects were observed (humans; aggregate of human data): 100 to 300 mg
activity at SERT [17]: essentially no activity
selectivity of 5-HT2 agonism over 5-HT1F (5-HT1F receptor): 0.5-1 log
serotonergic-like spasmogenic effect (rat smooth muscle): weak serotonergic-like effect
EC50 (dopamine 2 receptor): > 10 µM
brain penetration [18]: high brain penetration
displacement of standard radioligands (5-HT2B receptor [19]): more than 50%
decrease in HTR count per 15 min compared to racemic DOPR (mice [6]; s.c.): > 3 fold
dose of peak (maximum) HTR (mice [6]; s.c.): 10 mg/kg
substitution for MDMA stimulus (rats [20]): full substitution for MDMA stimulus
Emax (5-HT2B receptor [7]): > 70%
activity at DAT [21]: essentially no activity
Emax (5-HT2C receptor [11]): > 70%
substitution in LSD trained animals (rats [22]): substituted responding in LSD trained animals
